Assay results taken from ChEMBL document CHEMBL1155898 (J Med Chem, 2008).
pIC50, pKi: −log10 of the molar value. Activity calls are given as the source filed them.

Key:
[1] = Displacement of [3H]flumazenil from CBR in bovine cortical membrane; assay type: cell membranes, Bos taurus
Summary of the method: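 Bovine or human cortical membranes washed free of endogenous GABA. […] Nonspecific binding with 10 µM diazepam. At least six concentrations over 3 log units, DMSO 2%. IC50 converted to Ki by Cheng-Prusoff (Kd 0.85 nM bovine, 0.91 nM human). Ki is the mean of three determinations.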

Homo sapiens [2] = organism: Homo sapiens; assay: Ratio of Ki for human CBR in absence of GABA to Ki for human CBR in presence of 50 uM GABA
Bos taurus [3] = organism: Bos taurus; assay: Ratio of Ki for bovine CBR in absence of GABA to Ki for bovine CBR in presence of 50 uM GABA
Rattus norvegicus [4] = organism: Rattus norvegicus; assay: Agonist activity at CBR in Sprague-Dawley rat brain cortex assessed as increase in chloride influx; assay type: functional, tissue-based
[5] = Displacement of [3H]flumazenil from CBR in human cortical membrane; assay type: cell membranes
Summary of the method: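 Bovine or human cortical membranes washed free of endogenous GABA. Nonspecific binding with 10 µM diazepam. At least six concentrations over 3 log units, DMSO 2%. Ki is the mean of three determinations.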

Rattus norvegicus [6] = organism: Rattus norvegicus; assay: Inverse agonist activity at CBR in Sprague-Dawley rat brain cortex assessed as decrease in chloride influx; assay type: functional
Bos taurus [7] = organism: Bos taurus; assay: Displacement of [3H]flumazenil from CBR in bovine cortical membrane at 10 uM; assay type: cell membranes
Homo sapiens [8] = organism: Homo sapiens; assay: Displacement of [3H]flumazenil from CBR in human cortical membrane at 10 uM; assay type: cell membranes
Mus musculus [9] = assay: Anticonvulsant activity in CD1 albino mouse assessed as pentylenetetrazole-induced death latency time at 1 mg/kg, ip; assay type: functional, organism-based; parameters: dose 1 mg/kg
Summary of the method: (§1)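 Mice dosed po or ip in 1% CMC (10 mL/kg). Pentylenetetrazole 90 mg/kg sc given 30 min later; clonic generalized convulsions observed over 30 min. ANOVA/Fisher PLSD versus vehicle controls.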

Mus musculus [10] = assay: Effect on learning and memory performance in CD1 albino mouse assessed as retention session latency at 1 mg/kg, ip by passive avoidance test; assay type: functional; conditions: route intraperitoneal
Summary of the method: (§2)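 Mice dosed po or ip in 1% CMC (10 mL/kg). Step-through passive avoidance in a two-compartment box (lit and dark, joined by guillotine door); latencies recorded in training and retention sessions. At least 15-20 mice per group; ANOVA/Fisher PLSD versus CMC controls.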

Mus musculus [11] = assay: Antianxiety activity in CD1 albino mouse assessed as time spent in light at 1 mg/kg, ip by light-dark box method; assay type: functional; conditions: route intraperitoneal
Summary of the method: (§3)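 Male CD-1 mice given drug po or ip in 1% CMC at 10 mL/kg. Light/dark box: number of transfers between compartments and time spent in the lit side recorded. At least 15-20 mice per group; ANOVA/Fisher PLSD versus vehicle.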

Mus musculus [12] = assay: Effect on ethanol-induced sleep in CD1 albino mouse assessed as induction time 1 mg/kg, ip; assay type: functional; conditions: route intraperitoneal
Summary of the method: (§4)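 Mice dosed po or ip in 1% CMC (10 mL/kg). Ethanol 4 g/kg ip given 30 min later. Sleep time taken as duration of loss of righting reflex, cut-off 210 min. At least 15-20 mice per group; ANOVA/Fisher PLSD.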

Mus musculus [13] = assay: Effect on ethanol-induced sleep in CD1 albino mouse time assessed as endurance time 1 mg/kg, ip; assay type: functional; conditions: route intraperitoneal; summary of the method: as §4
Mus musculus [14] = assay: Effect on learning and memory performance in CD1 albino mouse assessed as training session latency at 1 mg/kg, ip by passive avoidance test; assay type: functional; conditions: route intraperitoneal; summary of the method: as §2
Mus musculus [15] = assay: Anticonvulsant activity in CD1 albino mouse assessed as pentylenetetrazole-induced convulsion latency time at 1 mg/kg, ip; assay type: functional, organism-based; parameters: dose 1 mg/kg; summary of the method: as §1
Mus musculus [16] = assay: Toxic myorelaxant activity in CD1 albino mouse assessed as number of falls in 30 secs at 0.3 mg/kg, po after 30 mins by rotarod test; assay type: toxicity, organism-based; parameters: dose 0.3 mg/kg, route oral; conditions: in vivo
Summary of the method: (§5)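 Male CD-1 mice, dosed po or ip in 1% CMC (10 mL/kg). Rota-rod at 16 rpm; falls counted over 30 s, 30 min after dosing. At least 15-20 mice per group; ANOVA with Fisher PLSD versus CMC/saline controls.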

Mus musculus [17] = assay: Antianxiety activity in CD1 albino mouse assessed as number of crosses at 6.5 mg/kg, po by light-dark box method; assay type: functional; summary of the method: as §3
Mus musculus [18] = assay: Antianxiety activity in CD1 albino mouse assessed as number of crosses at 1 mg/kg, po by light-dark box method; assay type: functional; summary of the method: as §3
Mus musculus [19] = assay: Toxic myorelaxant activity in CD1 albino mouse assessed as number of falls in 30 secs at 6.5 mg/kg, po after 30 mins by rotarod test; assay type: toxicity, organism-based; parameters: dose 6.5 mg/kg, route oral; conditions: in vivo; summary of the method: as §5
Mus musculus [20] = assay: Effect on ethanol-induced sleep in CD1 albino mouse assessed as induction time 12.5 mg/kg, po; assay type: functional; summary of the method: as §4
Mus musculus [21] = assay: Antianxiety activity in CD1 albino mouse assessed as number of crosses at 0.3 mg/kg, po by light-dark box method; assay type: functional; summary of the method: as §3
Mus musculus [22] = assay: Toxic myorelaxant activity in CD1 albino mouse assessed as number of falls in 30 secs at 1 mg/kg, po after 30 mins by rotarod test; assay type: toxicity, organism-based; parameters: dose 1 mg/kg, route oral; conditions: in vivo; summary of the method: as §5
Mus musculus [23] = assay: Antianxiety activity in CD1 albino mouse assessed as number of crosses at 12.5 mg/kg, po by light-dark box method; assay type: functional; summary of the method: as §3
Mus musculus [24] = assay: Anticonvulsant activity in CD1 albino mouse assessed as pentylenetetrazole-induced death latency time at 12.5 mg/kg, po; assay type: functional; summary of the method: as §1
Mus musculus [25] = assay: Antianxiety activity in CD1 albino mouse assessed as number of crosses at 3 mg/kg, po by light-dark box method; assay type: functional; summary of the method: as §3
Mus musculus [26] = assay: Effect on learning and memory performance in CD1 albino mouse assessed as retention session latency at 6.5 mg/kg, po by passive avoidance test; assay type: functional; summary of the method: as §2
Mus musculus [27] = assay: Effect on learning and memory performance in CD1 albino mouse assessed as training session latency at 6.5 mg/kg, po by passive avoidance test; assay type: functional; summary of the method: as §2
Mus musculus [28] = assay: Anticonvulsant activity in CD1 albino mouse assessed as pentylenetetrazole-induced convulsion latency time at 3 mg/kg, po; assay type: functional; summary of the method: as §1
Mus musculus [29] = assay: Anticonvulsant activity in CD1 albino mouse assessed as pentylenetetrazole-induced death latency time at 6.5 mg/kg, po; assay type: functional; summary of the method: as §1
Mus musculus [30] = assay: Antianxiety activity in CD1 albino mouse assessed as time spent in light at 12.5 mg/kg, po by light-dark box method; assay type: functional; summary of the method: as §3
Mus musculus [31] = assay: Effect on ethanol-induced sleep in CD1 albino mouse time assessed as endurance time 3 mg/kg, po; assay type: functional; summary of the method: as §4
Mus musculus [32] = assay: Antianxiety activity in CD1 albino mouse assessed as time spent in light at 0.3 mg/kg, po by light-dark box method; assay type: functional; summary of the method: as §3
Mus musculus [33] = assay: Anticonvulsant activity in CD1 albino mouse assessed as pentylenetetrazole-induced death latency time at 3 mg/kg, po by; assay type: functional; summary of the method: as §1
Mus musculus [34] = assay: Effect on ethanol-induced sleep in CD1 albino mouse assessed as induction time 6.5 mg/kg, po; assay type: functional; summary of the method: as §4
Mus musculus [35] = assay: Antianxiety activity in CD1 albino mouse assessed as time spent in light at 6.5 mg/kg, po by light-dark box method; assay type: functional; summary of the method: as §3
Mus musculus [36] = assay: Effect on ethanol-induced sleep in CD1 albino mouse assessed as endurance time 12.5 mg/kg, po; assay type: functional; summary of the method: as §4
Mus musculus [37] = assay: Anticonvulsant activity in CD1 albino mouse assessed as pentylenetetrazole-induced convulsion latency time at 6.5 mg/kg, po; assay type: functional; summary of the method: as §1
Mus musculus [38] = assay: Antianxiety activity in CD1 albino mouse assessed as time spent in light at 3 mg/kg, po by light-dark box method; assay type: functional; summary of the method: as §3
Mus musculus [39] = assay: Effect on ethanol-induced sleep in CD1 albino mouse time assessed as endurance time 6.5 mg/kg, po; assay type: functional; summary of the method: as §4
Mus musculus [40] = assay: Effect on learning and memory performance in CD1 albino mouse assessed as training session latency at 12.5 mg/kg, po by passive avoidance test; assay type: functional; summary of the method: as §2
Mus musculus [41] = assay: Effect on ethanol-induced sleep in CD1 albino mouse assessed as induction time at 3 mg/kg, po; assay type: functional; summary of the method: as §4
Mus musculus [42] = assay: Toxic myorelaxant activity in CD1 albino mouse assessed as number of falls in 30 secs at 3 mg/kg, po after 30 mins by rotarod test; assay type: toxicity, organism-based; parameters: dose 3 mg/kg, route oral; conditions: in vivo; summary of the method: as §5
Mus musculus [43] = assay: Effect on learning and memory performance in CD1 albino mouse assessed as training session latency at 3 mg/kg, po by passive avoidance test; assay type: functional; summary of the method: as §2
Mus musculus [44] = assay: Effect on learning and memory performance in CD1 albino mouse assessed as retention session latency at 3 mg/kg, po by passive avoidance test; assay type: functional; summary of the method: as §2
Mus musculus [45] = assay: Antianxiety activity in CD1 albino mouse assessed as time spent in light at 1 mg/kg, po by light-dark box method; assay type: functional; summary of the method: as §3
Mus musculus [46] = assay: Toxic myorelaxant activity in CD1 albino mouse assessed as number of falls in 30 secs at 12.5 mg/kg, po after 30 mins by rotarod test; assay type: toxicity, organism-based; parameters: dose 12.5 mg/kg, route oral; conditions: in vivo; summary of the method: as §5
Mus musculus [47] = assay: Anticonvulsant activity in CD1 albino mouse assessed as pentylenetetrazole-induced convulsion latency time at 12.5 mg/kg, po; assay type: functional; summary of the method: as §1
Mus musculus [48] = assay: Effect on learning and memory performance in CD1 albino mouse assessed as retention session latency at 12.5 mg/kg, po by passive avoidance test; assay type: functional; summary of the method: as §2

CCOC(=O)c1ncn2c1CN=C(c1ccc([N+](=O)[O-])cc1)c1ccccc1-2
pIC50 [1]: 8.74

CCOC(=O)c1ncn2c1CN=C(c1ccc([N+](=O)[O-])cc1)c1cc(F)ccc1-2
Ratio Ki (Homo sapiens [2]): 0.86
Ratio Ki (Bos taurus [3]): 0.89
Activity (Rattus norvegicus [4]): Active
pKi [5]: 7.70
Activity (Rattus norvegicus [6]): Active
Activity (Bos taurus [7]): > 80%
pKi [1]: 7.83
Activity (Homo sapiens [8]): > 80%

CN1C(=O)CN=C(c2ccccc2)c2cc(Cl)ccc21 [DIAZEPAM]
Activity (Mus musculus [9]): inactive
Time (Mus musculus [10]): 52.3 s
Time (Mus musculus [11]): 175.3 s
Time (Mus musculus [12]): 4.6 min
Time (Mus musculus [13]): >210 min
Time (Mus musculus [14]): 20.9 s
Activity (Mus musculus [15]): inactive

CCOC(=O)c1ncn2c1CN(C)C(=O)c1cc(F)ccc1-2 [FLUMAZENIL]
pKi [1]: 8.72

CN1C(=O)CN=C(c2ccccc2F)c2cc([N+](=O)[O-])ccc21 [FLUNITRAZEPAM]
Ratio Ki (Homo sapiens [2]): 1.6
Ratio Ki (Bos taurus [3]): 1.68
pKi [5]: 8.19
pKi [1]: 8.29

CCOC(=O)c1ncn2c1CN=C(c1cccc([N+](=O)[O-])c1)c1cc(F)ccc1-2
Activity (Mus musculus [16]): 2.3
Ratio Ki (Homo sapiens [2]): 1.2
Activity (Mus musculus [17]): 5.4
Activity (Mus musculus [18]): 8.6
Activity (Mus musculus [19]): 2.7
Time (Mus musculus [20]): 6.8 min
Ratio Ki (Bos taurus [3]): 1.19
Activity (Mus musculus [21]): 14.6
Activity (Mus musculus [22]): 2.2
Activity (Mus musculus [23]): 5.1
Time (Mus musculus [24]): 39.8 min
Activity (Mus musculus [25]): 5.6
Time (Mus musculus [26]): 76.5 s
Time (Mus musculus [27]): 17.9 s
Activity (Rattus norvegicus [4]): Active
pKi [5]: 8.01
Time (Mus musculus [12]): 6.8 min
Time (Mus musculus [13]): 177.8 min
Time (Mus musculus [28]): 18.7 min
Time (Mus musculus [29]): 22.5 min
Time (Mus musculus [30]): 186.8 s
Time (Mus musculus [31]): 13.5 min
Activity (Rattus norvegicus [6]): Active
Activity (Mus musculus [32]): 123.7
Time (Mus musculus [33]): 21.9 min
Time (Mus musculus [34]): 7.3 min
Time (Mus musculus [35]): 181.2 s
Time (Mus musculus [36]): 177.8 min
Activity (Bos taurus [7]): > 80%
Time (Mus musculus [37]): 19.3 min
Time (Mus musculus [38]): 169.3 s
Time (Mus musculus [39]): 118.2 min
Time (Mus musculus [40]): 16 s
Time (Mus musculus [41]): 6.1 min
Activity (Mus musculus [42]): 2.1
pKi [1]: 8.36
Time (Mus musculus [43]): 18.3 s
Time (Mus musculus [44]): 88.7 s
Activity (Homo sapiens [8]): > 80%
Time (Mus musculus [45]): 132 s
Activity (Mus musculus [46]): 4.4
Time (Mus musculus [47]): 23.6 min
Time (Mus musculus [48]): 55.7 s
